The results in this text go back to paper PMC11463018 (Journal of Enzyme Inhibition and Medicinal Chemistry, 2024).

One data set deals with T1, HDAC6 (Homo sapiens, UniProt Q9UBN7).
T1 sequence (Q9UBN7 1-1215): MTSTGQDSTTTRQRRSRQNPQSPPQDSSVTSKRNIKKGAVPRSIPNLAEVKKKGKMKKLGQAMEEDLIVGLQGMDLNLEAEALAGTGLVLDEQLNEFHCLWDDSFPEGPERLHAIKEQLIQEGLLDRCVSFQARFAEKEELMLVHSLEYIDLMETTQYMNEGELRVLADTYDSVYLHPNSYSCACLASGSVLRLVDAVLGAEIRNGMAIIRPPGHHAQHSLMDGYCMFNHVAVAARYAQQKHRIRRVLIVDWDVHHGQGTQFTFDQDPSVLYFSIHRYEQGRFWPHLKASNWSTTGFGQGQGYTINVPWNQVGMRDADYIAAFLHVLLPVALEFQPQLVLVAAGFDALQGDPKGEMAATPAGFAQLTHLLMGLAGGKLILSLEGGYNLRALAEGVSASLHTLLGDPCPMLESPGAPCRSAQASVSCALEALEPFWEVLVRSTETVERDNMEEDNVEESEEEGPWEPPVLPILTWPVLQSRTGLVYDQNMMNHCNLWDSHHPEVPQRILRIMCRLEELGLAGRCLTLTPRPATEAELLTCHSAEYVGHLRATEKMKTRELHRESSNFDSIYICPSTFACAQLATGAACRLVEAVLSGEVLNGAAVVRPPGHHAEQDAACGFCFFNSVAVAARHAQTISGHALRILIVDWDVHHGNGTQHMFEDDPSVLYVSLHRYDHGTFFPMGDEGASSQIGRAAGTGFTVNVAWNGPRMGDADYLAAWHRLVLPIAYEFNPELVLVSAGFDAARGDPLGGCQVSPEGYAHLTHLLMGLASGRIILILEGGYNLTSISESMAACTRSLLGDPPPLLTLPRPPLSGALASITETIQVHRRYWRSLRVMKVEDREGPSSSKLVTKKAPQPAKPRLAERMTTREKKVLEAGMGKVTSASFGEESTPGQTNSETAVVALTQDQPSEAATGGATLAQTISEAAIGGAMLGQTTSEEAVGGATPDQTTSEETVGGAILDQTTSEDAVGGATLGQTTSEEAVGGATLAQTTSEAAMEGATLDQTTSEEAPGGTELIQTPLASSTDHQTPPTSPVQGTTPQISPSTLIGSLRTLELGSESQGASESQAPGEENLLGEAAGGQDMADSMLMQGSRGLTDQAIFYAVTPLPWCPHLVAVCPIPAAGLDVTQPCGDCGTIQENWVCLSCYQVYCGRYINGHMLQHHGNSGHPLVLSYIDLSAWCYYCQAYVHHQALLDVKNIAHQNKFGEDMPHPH
In words: In vitro HDAC enzyme assay. Type of data set: biochemical.

The target of another data set is JAK1 (Homo sapiens, UniProt P23458). Kind of data set: Kinase inhibition assay. Type of data set: biochemical.
The subject of another data set is MDA-MB-231. Kind of data set: cells. The class given is cell-based. The note with it: Homo sapiens, MDA-MB-231, read-out: Antiproliferative effect IC50, MDA-MB-231.
In the next data set the test system is RPMI-8226. In words: cells. The class given is cell-based. The note with it: Homo sapiens, RPMI-8226, read-out: Antiproliferative effect IC50, RPMI-8226.
Data set [1] in a line: Microsomal stability assay. The class given is in vitro ADME. The conditions noted are these: human, human liver microsomes, pH 7.4. The method in brief: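 Human liver microsomes at 0.8 mg/mL, with magnesium chloride and potassium phosphate buffer (pH 7.4), incubated with test compound at 0.5 μM. Mix prewarmed 5 min at 37 °C, then started with NADPH. Stopped at 0, 5, 10, 15, 30, 60 or 90 min with ice-cold ethyl acetate, spun 4000 rpm for 10 min at 4 °C. Supernatant analysed by LC-MS/MS and half-life determined.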

Sequence of JAK1 (P23458 whole entry): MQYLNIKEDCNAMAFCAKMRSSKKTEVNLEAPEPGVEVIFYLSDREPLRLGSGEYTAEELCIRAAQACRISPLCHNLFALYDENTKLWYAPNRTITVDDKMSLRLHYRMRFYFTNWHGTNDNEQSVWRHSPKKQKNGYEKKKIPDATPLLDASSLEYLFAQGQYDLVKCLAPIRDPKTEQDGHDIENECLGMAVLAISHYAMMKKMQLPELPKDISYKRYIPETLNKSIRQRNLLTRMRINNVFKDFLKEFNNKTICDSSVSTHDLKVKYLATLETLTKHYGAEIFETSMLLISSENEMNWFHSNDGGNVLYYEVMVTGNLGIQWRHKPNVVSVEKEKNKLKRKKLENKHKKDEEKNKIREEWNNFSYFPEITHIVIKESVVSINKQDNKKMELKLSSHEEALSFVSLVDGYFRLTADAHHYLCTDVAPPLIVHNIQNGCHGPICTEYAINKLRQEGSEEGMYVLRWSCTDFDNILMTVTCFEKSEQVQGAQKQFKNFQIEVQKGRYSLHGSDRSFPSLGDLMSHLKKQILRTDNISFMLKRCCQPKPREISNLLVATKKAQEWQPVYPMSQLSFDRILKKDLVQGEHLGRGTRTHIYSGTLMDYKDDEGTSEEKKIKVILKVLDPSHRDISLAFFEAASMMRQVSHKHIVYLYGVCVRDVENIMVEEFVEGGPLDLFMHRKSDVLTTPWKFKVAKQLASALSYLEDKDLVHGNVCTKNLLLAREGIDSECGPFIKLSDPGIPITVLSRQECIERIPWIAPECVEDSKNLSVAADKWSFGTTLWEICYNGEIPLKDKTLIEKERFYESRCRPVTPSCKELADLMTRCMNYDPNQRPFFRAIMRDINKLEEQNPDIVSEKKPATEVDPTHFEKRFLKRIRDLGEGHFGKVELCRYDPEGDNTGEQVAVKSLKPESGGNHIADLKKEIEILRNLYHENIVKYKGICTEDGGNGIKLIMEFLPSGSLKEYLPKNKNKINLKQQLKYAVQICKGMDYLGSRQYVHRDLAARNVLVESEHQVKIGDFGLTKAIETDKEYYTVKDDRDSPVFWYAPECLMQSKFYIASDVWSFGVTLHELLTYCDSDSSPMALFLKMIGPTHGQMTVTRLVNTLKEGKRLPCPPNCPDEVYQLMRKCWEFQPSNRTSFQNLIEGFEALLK

Turning to `O=C(NO)c1ccc(CNc2nc3cccc(-c4ccccc4)n3n2)cc1` [Compound 16a, N-hydroxy-4-(((5-phenyl-[1,2, 4]triazolo[1,5-a]pyridin-2-yl)amino)methyl)benzamide], the IC50 at HDAC6 amounted to 0.0095 ± 0.00072 µM; on JAK1, 0.32 ± 0.018 µM; in the data set on MDA-MB-231, 0.9 ± 0.03 µM; in the data set with RPMI-8226, 0.46 ± 0.03 µM.

In the case of `COc1ccc(-c2cccc3nc(NCc4ccc(C(=O)NO)cc4)nn23)cc1` [Compound 16b, N-hydroxy-4-(((5–(4-methoxyphenyl)-[1,2, 4]triazolo[1,5-a]pyridin-2-yl)amino)methyl)benzamide], the IC50 on HDAC6 came out at 0.00875 ± 0.00046 µM; against JAK1 it was 0.146 ± 0.0085 µM; in the data set on MDA-MB-231, 0.84 ± 0.04 µM; with RPMI-8226, 0.29 ± 0.01 µM.

As for `COc1cccc(-c2cccc3nc(NCc4ccc(C(=O)NO)cc4)nn23)c1` [Compound 16c, N-hydroxy-4-(((5–(3-methoxyphenyl)-[1,2, 4]triazolo[1,5-a]pyridin-2-yl)amino)methyl)benzamide], the IC50 against HDAC6 stood at 0.0084 ± 0.00039 µM; at JAK1, 0.19 ± 0.01 µM; with MDA-MB-231 it was 0.95 ± 0.02 µM; in the data set with RPMI-8226 it was 0.31 ± 0.02 µM.

On to `COc1ccccc1-c1cccc2nc(NCc3ccc(C(=O)NO)cc3)nn12` [Compound 16d, N-hydroxy-4-(((5–(2-methoxyphenyl)-[1,2, 4]triazolo[1,5-a]pyridin-2-yl)amino)methyl)benzamide], for which the figures for the IC50 against HDAC6 and on JAK1 were 0.0102 ± 0.0008 µM and 0.75 ± 0.03 µM, respectively.

In the case of `Cc1ccc(-c2cccc3nc(NCc4ccc(C(=O)NO)cc4)nn23)cc1` [Compound 16e, N-hydroxy-4-(((5-(p-tolyl)-[1,2, 4]triazolo[1,5-a]pyridin-2-yl)amino)methyl)benzamide], the IC50 was 0.011 ± 0.0007 µM against HDAC6 and 0.304 ± 0.016 µM on JAK1.

Consider `Cc1cccc(-c2cccc3nc(NCc4ccc(C(=O)NO)cc4)nn23)c1` [Compound 16f, N-hydroxy-4-(((5-(m-tolyl)-[1,2, 4]triazolo[1,5-a]pyridin-2-yl)amino)methyl)benzamide], for which the IC50 against HDAC6 came to 0.0137 ± 0.00088 µM; on JAK1, 0.315 ± 0.015 µM.

Regarding `Cc1ccccc1-c1cccc2nc(NCc3ccc(C(=O)NO)cc3)nn12` [Compound 16g, N-hydroxy-4-(((5-(o-tolyl)-[1,2, 4]triazolo[1,5-a]pyridin-2-yl)amino)methyl)benzamide], the figures for the IC50 at HDAC6 and on JAK1 were 0.016 ± 0.0011 µM and 0.55 ± 0.032 µM, respectively.

Turning to `O=C(NO)c1ccc(CNc2nc3cccc(-c4cccc(Cl)c4)n3n2)cc1` [Compound 16h, 4-(((5–(3-chlorophenyl)-[1,2, 4]triazolo[1,5-a]pyridin-2-yl)amino)methyl)-N-hydroxybenzamide], the IC50 at HDAC6 is 0.00965 ± 0.00023 µM; against JAK1, 0.365 ± 0.025 µM.

In the case of `O=C(NO)c1ccc(CNc2nc3cccc(-c4ccccc4Cl)n3n2)cc1` [Compound 16i, 4-(((5–(2-chlorophenyl)-[1,2, 4]triazolo[1,5-a]pyridin-2-yl)amino)methyl)-N-hydroxybenzamide], the IC50 against HDAC6 turned out to be 0.0122 ± 0.0003 µM; against JAK1, 0.4 ± 0.028 µM.

For `O=C(NO)c1ccc(CNc2nc3cccc(-c4ccc(F)cc4)n3n2)cc1` [Compound 16j, 4-(((5–(4-fluorophenyl)-[1,2, 4]triazolo[1,5-a]pyridin-2-yl)amino)methyl)-N-hydroxybenzamide], the IC50 against HDAC6 is 0.0089 ± 0.00016 µM; on JAK1 it was 0.295 ± 0.016 µM; in the data set with MDA-MB-231, 0.88 ± 0.06 µM; with RPMI-8226, 0.28 ± 0.06 µM.

As to `O=C(NO)c1ccc(CNc2nc3cccc(-c4ccc(Cl)c(Cl)c4)n3n2)cc1` [Compound 16k, 4-(((5–(3,4-dichlorophenyl)-[1,2, 4]triazolo[1,5-a]pyridin-2-yl)amino)methyl)-N-hydroxybenzamide], the IC50 against HDAC6 was 0.00615 ± 0.00012 µM; against JAK1, 0.39 ± 0.024 µM.

`O=C(NO)c1ccc(CNc2nc3cccc(-c4ccc(C(F)(F)F)cc4)n3n2)cc1` [Compound 16l, N-hydroxy-4-(((5–(4-(trifluoromethyl)phenyl)-[1,2, 4]triazolo[1,5-a]pyridin-2-yl)amino)methyl)benzamide]: the IC50 is 0.0114 ± 0.00088 µM against HDAC6 and 0.46 ± 0.008 µM at JAK1.

With `O=C(NO)c1ccc(CNc2nc3cccc(-c4cc(C(F)(F)F)cc(C(F)(F)F)c4)n3n2)cc1` [Compound 16m, 4-(((5–(3,5-bis(trifluoromethyl)phenyl)-[1,2, 4]triazolo[1,5-a]pyridin-2-yl)amino)methyl)-N-hydroxybenzamide], the IC50 against HDAC6 came to 0.0205 ± 0.00078 µM; on JAK1, 0.685 ± 0.05 µM.

Take `O=C(Nc1nc2cccc(-c3ccc(CN4CCS(=O)(=O)CC4)cc3)n2n1)C1CC1` [Filgotinib, reference compound]: the IC50 worked out at 27.2 ± 1.5 µM in the data set with MDA-MB-231 and 17.5 ± 1 µM in the data set with RPMI-8226.

`O=C(CCCCCCC(=O)Nc1ccccc1)NO` [SAHA, vorinostat, reference compound] had a half-life at 0.5 μM in data set [1] of 6.8 h.

Usually IC50 stands for the concentration that inhibits the measured activity by half. One may read the half-life as the time in which the quantity being followed falls by half. Low values mean fast loss, high ones slow loss.
